Reference: ChEMBL document CHEMBL1156360, “New phenylpropanoid esters of sucrose from Polygonum lapathifolium” (J Nat Prod, 2001)

Experiments:
Format in all cases: cell-based
Raji [1] = test: Inhibition of 12-O-tetradecanoylphorbol-13-acetate-induced EBV-early antigen activation in human Raji cells at 1000 molar ratio relative to TPA; parameters: scale not given: the % may be the effect or the level left; settings: human gammaherpesvirus 4
How it was run: (§1)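 Raji cells (virus nonproducer, 1×10^6/mL) were cultured 48 h at 37 °C in 1 mL medium with n-butyric acid (4 mmol), TPA inducer (32 pmol = 20 ng in DMSO) and compound in DMSO. Dose is the mol ratio to TPA. EA-positive cells on smears were found by indirect immunofluorescence using NPC patient serum. Triplicate assays; induction is given relative to the butyric acid + TPA control (100%).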

Raji [2] = test: Inhibition of 12-O-tetradecanoylphorbol-13-acetate-induced EBV-early antigen activation in human Raji cells at 500 molar ratio relative to TPA; parameters: scale not given: the % may be the effect or the level left; settings: human gammaherpesvirus 4; how it was run: as §1
Raji [3] = test: Inhibition of 12-O-tetradecanoylphorbol-13-acetate-induced EBV-early antigen activation in human Raji cells at 100 molar ratio relative to TPA; parameters: scale not given: the % may be the effect or the level left; settings: human gammaherpesvirus 4; how it was run: as §1
Raji [4] = test: Inhibition of 12-O-tetradecanoylphorbol-13-acetate-induced EBV-early antigen activation in human Raji cells at 10 molar ratio relative to TPA; parameters: scale not given: the % may be the effect or the level left; settings: human gammaherpesvirus 4; how it was run: as §1
[5] = Cytotoxicity against human Raji cells assessed as cell viability at 1000 molar ratio by Trypan blue method; settings: read-out: Activity
How it was run: (§2)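 Raji cells (1×10^6/mL) given n-butyric acid (4 mmol), TPA (32 pmol = 20 ng per mL, in DMSO) and test compound in DMSO, then held at 37 °C for 48 h. Dose is the mol ratio of compound to TPA. Viability of the treated cells was scored by Trypan Blue staining.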

[6] = Cytotoxicity against human Raji cells assessed as cell viability at 500 molar ratio by Trypan blue method; settings: read-out: Activity; how it was run: as §2
[7] = Cytotoxicity against human Raji cells assessed as cell viability at 100 molar ratio by Trypan blue method; settings: read-out: Activity; how it was run: as §2
[8] = Cytotoxicity against human Raji cells assessed as cell viability at 10 molar ratio by Trypan blue method; settings: read-out: Activity; how it was run: as §2

SMILES | Activity (Raji [1]) [%] | Activity (Raji [2]) [%] | Activity (Raji [3]) [%] | Activity (Raji [4]) [%] | viability at 1000 molar ratio [5] [%] | viability at 500 molar ratio [6] [%] | viability at 100 molar ratio [7] [%] | viability at 10 molar ratio [8] [%]
CC[C@H](CC[C@@H](C)[C@H]1CC[C@H]2[C@@H]3C(=O)C=C4C[C@@H](O)CC[C@]4(C)[C@H]3CC[C@]12C)C(C)C | 11.5 | 42.8 | 71.5 | 100 | 60 | > 80 | > 80 | > 80
Oc1cc(O)c2c(c1)O[C@@H](c1ccc(O)c(O)c1)[C@H](O)C2 [(-)-CATECHIN] | 11.3 | 41.3 | 75.8 | 100 | 70 | > 80 | > 80 | > 80
O=C(/C=C/c1ccc(O)cc1)OC[C@H]1O[C@@](COC(=O)/C=C/c2ccc(O)cc2)(O[C@H]2O[C@H](CO)[C@@H](O)[C@H](O)[C@H]2O)[C@@H](OC(=O)/C=C/c2ccc(O)cc2)[C@@H]1O [HYDROPIPEROSIDE] | 10.6 | 39.6 | 71.5 | 100 | 70 | > 80 | > 80 | > 80
COc1cc(/C=C/C(=O)OC[C@H]2O[C@H](O[C@]3(COC(=O)/C=C/c4ccc(O)c(OC)c4)O[C@H](COC(=O)/C=C/c4ccc(O)cc4)[C@@H](O)[C@@H]3OC(=O)/C=C/c3ccc(O)cc3)[C@H](O)[C@@H](O)[C@@H]2O)ccc1O [LAPATHOSIDE A] | 10 | 37.2 | 70.9 | 95 | 70 | > 80 | > 80 | > 80
COc1cc(/C=C/C(=O)OC[C@H]2O[C@@](COC(=O)/C=C/c3ccc(O)c(OC)c3)(O[C@H]3O[C@H](COC(=O)/C=C/c4ccc(O)c(OC)c4)[C@@H](O)[C@H](O)[C@H]3O)[C@@H](OC(=O)/C=C/c3ccc(O)cc3)[C@@H]2O)ccc1O [LAPATHOSIDE B] | 26.8 | 51.6 | 77.9 | 100 | 60 | > 80 | > 80 | > 80
COc1cc(/C=C/C(=O)OC[C@H]2O[C@H](O[C@]3(CO)O[C@H](COC(=O)/C=C/c4ccc(O)cc4)[C@@H](O)[C@@H]3OC(=O)/C=C/c3ccc(O)cc3)[C@H](O)[C@@H](O)[C@@H]2O)ccc1O [LAPATHOSIDE C] | 33.6 | 59 | 83.5 | 100 | 70 | > 80 | > 80 | > 80
O=C(/C=C/c1ccc(O)cc1)OC[C@H]1O[C@@](CO)(O[C@H]2O[C@H](CO)[C@@H](O)[C@H](O)[C@H]2O)[C@@H](OC(=O)/C=C/c2ccc(O)cc2)[C@@H]1O [LAPATHOSIDE D] | 10.5 | 38.3 | 71.4 | 100 | 70 | > 80 | > 80 | > 80
COC(=O)/C=C/c1ccc(O)cc1 [METHYL P-HYDROXYCINNAMATE] | 15.7 | 42.6 | 77.5 | 100 | 70 | > 80 | > 80 | > 80
CC[C@H](CC[C@@H](C)[C@H]1CC[C@H]2[C@@H]3CC=C4C[C@@H](O[C@@H]5O[C@H](CO)[C@@H](O)[C@H](O)[C@H]5O)CC[C@]4(C)[C@H]3CC[C@]12C)C(C)C [SITOGLUSIDE] | 14.8 | 45.7 | 73.9 | 100 | 60 | > 80 | > 80 | > 80
COc1cc(/C=C/C(=O)OC[C@H]2O[C@H](O[C@]3(COC(=O)/C=C/c4ccc(O)cc4)O[C@H](COC(=O)/C=C/c4ccc(O)cc4)[C@@H](O)[C@@H]3OC(=O)/C=C/c3ccc(O)cc3)[C@H](O)[C@@H](O)[C@@H]2O)ccc1O [VANICOSIDE B] | 11.8 | 40.9 | 70 | 100 | 70 | > 80 | > 80 | > 80
